# ABCG2 inh: inhibitors of human ABCG2 transporter, ABCB1 counter-screen | Q9UNQ0 | IgMXP3 cells, JC-1 efflux, flow cytometry | inhibition, % at 6.6 µM | 190,000 tested, 0.1% active;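 active means inhibition above 80%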;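 further: 0% = DMSO and 100% = nicardipine control wells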
#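 Times: 10 min at 25 °C | Test system: Two drug-resistant human cell lines, ABCG2 and ABCB1 | Quantity: 3 million cells/mL final, two lines in 1:1 ratio | Signal: Flow cytometry, 530 nm JC-1 signal | Dosing: Compound at 6.6 µM | Controls: Nicardipine and DMSO wells | Reagent: JC-1 as fluorescent efflux pump substrate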
# GSH fluor: compound fluoresces at 488/530 nm on GSH beads; GSH beads flow cytometry, compound fluorescence 488/530 nm; stronger effect = higher value; fluorescence (KMESF) at 10 µM; 190,000 tested, 0.25% active; AID 1776; in the data active means fluorescence above about 89;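 further: glutathione beads carrying GST-tagged Bcl family fusion proteins plus one bare bead set; values are compound well signal with DMSO vehicle wells as background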
# ABCB1 block: blocks JC-1 efflux by human ABCB1 transporter. P08183. CCRF-Adr cells, flow cytometry. inhibition, % at 6.6 µM. 190,000 tested, 0.067% active. AID 1326; in the data active means inhibition above about 40%;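 further: 0% = vehicle and 100% = reference inhibitor; higher value means more JC-1 retained so stronger ABCB1 efflux block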
# Target sequence (P08183 whole entry, looked up): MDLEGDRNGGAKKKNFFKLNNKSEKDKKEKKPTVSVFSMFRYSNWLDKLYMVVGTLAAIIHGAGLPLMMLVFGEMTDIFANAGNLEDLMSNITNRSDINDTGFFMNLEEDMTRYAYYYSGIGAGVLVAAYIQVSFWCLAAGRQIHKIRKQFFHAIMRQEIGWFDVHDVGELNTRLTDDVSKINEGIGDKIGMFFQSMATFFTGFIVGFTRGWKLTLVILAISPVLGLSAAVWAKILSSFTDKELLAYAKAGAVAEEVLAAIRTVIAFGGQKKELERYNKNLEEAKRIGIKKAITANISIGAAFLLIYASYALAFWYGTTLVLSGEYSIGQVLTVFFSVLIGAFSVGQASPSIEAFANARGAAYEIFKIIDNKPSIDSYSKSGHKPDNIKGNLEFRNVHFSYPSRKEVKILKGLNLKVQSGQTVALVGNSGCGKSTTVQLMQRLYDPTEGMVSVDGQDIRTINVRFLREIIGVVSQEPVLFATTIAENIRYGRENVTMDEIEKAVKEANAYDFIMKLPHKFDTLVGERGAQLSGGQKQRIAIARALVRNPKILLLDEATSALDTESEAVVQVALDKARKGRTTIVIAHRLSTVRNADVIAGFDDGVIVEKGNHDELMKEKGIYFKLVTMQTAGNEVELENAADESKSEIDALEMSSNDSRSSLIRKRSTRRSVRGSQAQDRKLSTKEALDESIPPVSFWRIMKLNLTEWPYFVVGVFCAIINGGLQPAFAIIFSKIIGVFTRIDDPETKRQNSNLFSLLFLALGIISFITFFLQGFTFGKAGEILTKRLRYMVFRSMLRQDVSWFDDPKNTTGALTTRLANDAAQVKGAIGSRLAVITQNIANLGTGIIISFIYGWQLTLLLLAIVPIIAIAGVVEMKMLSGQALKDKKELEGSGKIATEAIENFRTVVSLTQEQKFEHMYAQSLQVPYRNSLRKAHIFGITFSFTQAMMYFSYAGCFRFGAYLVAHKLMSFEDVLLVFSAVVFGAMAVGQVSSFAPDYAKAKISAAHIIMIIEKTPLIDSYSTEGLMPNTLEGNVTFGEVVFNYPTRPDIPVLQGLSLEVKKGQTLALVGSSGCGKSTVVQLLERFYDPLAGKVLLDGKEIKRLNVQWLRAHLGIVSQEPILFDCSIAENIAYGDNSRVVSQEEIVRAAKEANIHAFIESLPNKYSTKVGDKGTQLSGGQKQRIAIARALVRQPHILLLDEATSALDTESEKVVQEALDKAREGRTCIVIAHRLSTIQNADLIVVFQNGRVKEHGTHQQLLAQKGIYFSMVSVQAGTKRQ
# Redox H2O2 prof: compounds producing H2O2 with reducing agent – biochemical, NIH compound library profiling, artefact control for MLSCN library redox annotation, primary screen. DTT-dependent redox cycling H2O2, phenol red/HRP absorbance; 100% = 100 µM peroxide control, 0% = buffer. activation, % at 10 µM. 200,000 tested, 0.03% active. AID 878;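 active means activation of at least 50% relative to the plate's high and low controls in the primary single-dose screen; inactive means activation below 50%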;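 further: compound incubated with DTT at 0.8 mM final as the reducing agent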
# Avidin bead fluor: compound fluoresces at 488/530 nm on avidin beads. compound fluorescence 488/530 nm, flow cytometry; stronger effect = higher value. fluorescence (KMESF) at 10 µM. 220,000 tested, 0.38% active; in the data active means fluorescence above about 47
# * hit, by the source's call; · = no result shown. Rows were chosen to be rich in hits. Some 0.72% of all compounds tested hit in one or more screens of this group.
SMILES,ABCG2 inh,GSH fluor,ABCB1 block,Redox H2O2 prof,Avidin bead fluor
CCOC(=O)/C(C#N)=C/Nc1ccccc1OC(F)(F)F,·,·,·,·,105*
O=C(CSc1nc2ccc([N+](=O)[O-])cc2[nH]1)NCCc1ccccc1,10.3,15,1.2,0.2,61*
O=C(Nc1ccc(Br)cc1Cl)NC1CC1,3.5,15,0.4,-0.9,8
COc1ccc(NS(=O)(=O)c2ccc3c(c2)CCO3)cc1,·,·,·,·,61*
COc1nc(-c2ccccc2)cc(-c2ccccc2)n1,53.6,26,-0.7,-4.5,260*
Cc1cc(C)c(C#N)c(N2CCOCC2)n1,0.9,18,0.0,0.7,26
Cc1cccc(C)c1NC(=O)CSc1nc(-c2ccco2)cc(C(F)(F)F)n1,0.3,12,0.3,0.0,67*
CCOC(=O)c1c(-c2cccc([N+](=O)[O-])c2)csc1NC(=O)C1CC1,3.9,79,0.5,-3.6,11
c1ccc(-c2ncc(CN3CCN(c4ccccn4)CC3)[nH]2)cc1,·,·,·,·,5
O=C(COC(=O)c1ccc(S(=O)(=O)NCc2ccco2)cc1)NC1CCCCC1,1.3,268*,0.2,0.5,6
Cc1nnc(-c2cnn(-c3ccccc3)c2N)n1Cc1ccncc1,0.2,13,0.1,1.6,78*
CCNC(=S)Nn1cnc2ccccc21,·,·,·,·,9
CN(C)S(=O)(=O)c1ccc(N=Cc2c(C(F)(F)F)[nH]n(C)c2=O)cc1,9.1,10,0.7,-2.2,11
COc1ccc(OC)c(C2=NOC(C(=O)Nc3cccc(C(C)=O)c3)C2)c1 (stereo not given),9.8,51,-1.4,1.3,413*
CC(C)(CC(=O)O)CC(=O)Nc1cc(-c2ccccc2)[nH]n1,·,·,·,·,3
O=C(NN1C(=O)c2ccccc2C1=O)c1ccc2c(c1)C(=O)N(CC1CCCO1)C2=O (stereo not given),·,·,·,·,52*
CC1=C(C(=O)OCc2ccccc2)C(c2ccsc2)C(C#N)=C(N)O1 (stereo not given),-6.5,23,0.0,-0.3,5
CC1(C)Cc2c(C#N)c(NCCc3ccccc3)nc(-c3ccco3)c2CO1,1.4,10,0.2,-0.9,37
CCOC(=O)Cn1nc(-c2ccc(Cl)cc2)cc1N,1.9,6,0.2,1.4,10
CC1(C)CC(=O)C(=C2SCCCS2)C(=O)C1,3.1,156*,1.8,-0.6,14
Cc1cc(NC(=O)CSc2nc(-c3ccco3)cc(C(F)(F)F)n2)no1,0.0,16,0.2,3.5,5
Cc1ccc2c(CC(=O)N3CCN(c4ccccc4)CC3)coc2c1,1.7,19,0.1,-1.4,9
CCn1c(SCC(=O)Nc2cc(C(C)(C)C)nn2-c2ccccc2)nnc1-c1cccs1,-2.0,18,0.2,0.3,86*
O=C(NCCSc1ccccc1)c1cncc(Br)c1,2.6,18,0.8,0.5,91*
Cc1ccc(CN2CCN(C(=O)C3CCCO3)CC2)cc1 (stereo not given),0.2,50,0.1,2.4,6
SMILES,ABCG2 inh,GSH fluor,ABCB1 block,Redox H2O2 prof,Avidin bead fluor
COc1cc(/C=N\Nc2ccc([N+](=O)[O-])cc2)ccc1OCC(=O)Nc1ccc(C)c(C)c1,0.5,13,1.6,6.4,61*
N#C/C(=C\c1ccc(N2CCCCC2)o1)C(=O)Nc1cccc(Br)c1,121.7*,60,60.5*,0.4,60*
COc1ccc(C2C(C#N)=C(N)Oc3c2sc2nc(C)cc(C)c32)cc1 (stereo not given),1.5,6,0.4,2.0,89*
Cc1cccc(Nc2cc(C)c3c(O)cccc3n2)c1C,2.8,13,1.3,1.6,5
O=C1Nc2ncccc2OC1CCO (stereo not given),0.5,10,0.6,0.1,10
COC(=O)CC1C(=O)NCCN1C(=O)CSc1nnc(Nc2ccc(C)cc2)s1 (stereo not given),0.4,260*,0.1,0.1,17
COc1ccc2c(CCNC(=O)c3ccc([N+](=O)[O-])cc3)c[nH]c2c1,27.8,19,1.1,-0.2,6
O=C(CC1C(=O)NCCN1C(=O)Nc1ccccc1)Nc1ccc2c(c1)OCCO2 (stereo not given),0.6,19,0.2,1.4,60*
Cc1cc(-n2ccnc2)n2c(nc3ccccc32)c1C#N,20.9,33,1.4,0.2,11
